{"source": "ChEMBL document CHEMBL4513216", "about": "“Probing the Open Global Health Chemical Diversity Library for Multistage-Active Starting Points for Next-Generation Antimalarials” (ACS Infect Dis, 2020)", "data": [{"test": "Toxicity liver stage against HepG2, at 10uM", "type": "cell-based", "design": "test concentration 10 uM, cell line HepG2-A16-CD81EGFP", "conditions": "human, HepG2-A16-CD81EGFP cells; read-out: INHIBITION", "outline": "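Uninfected HepG2-A16-CD81EGFP cells, 3 × 10^3 per well, 1536-well, plated on prespotted compound at 10 μM final, parasite-free screening media added to match infected plates; puromycin 10 μM positive, DMSO 0.5% negative; run in parallel with 48 h PbLuc assay at 37 °C, 5% CO2; viability by CellTiter-Glo luminescence, normalized to controls.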", "units": {"cytotoxicity at 10 µM": "%"}, "values": [{"molecule": "COc1cccc(-n2nnc(C(=O)N3CCOC(C)C3)c2C)c1", "note": "(stereo not given)", "cytotoxicity at 10 µM": -9.95}, {"molecule": "CN(C)CCNc1ccc(-c2nc(-c3ccccc3F)no2)cn1", "cytotoxicity at 10 µM": 9.34}, {"molecule": "Cc1ccnn1CCNC(=O)c1cnc(N(C)C)nc1", "cytotoxicity at 10 µM": 2.24}, {"molecule": "Cc1cn2nc(N3CCCC3C(=O)N3CCOCC3)sc2n1", "note": "(stereo not given)", "cytotoxicity at 10 µM": -3}, {"molecule": "Cc1n[nH]c(C)c1C1CCCN1C(=O)NCC(=O)NC(C)(C)C", "note": "(stereo not given)", "cytotoxicity at 10 µM": -11.7}, {"molecule": "CCC(C)c1csc(NC(=O)Cc2csc(-c3nnc[nH]3)n2)n1", "note": "(stereo not given)", "cytotoxicity at 10 µM": -29.6}, {"molecule": "CCc1nccn1C1CCCN(C(=O)CCc2nc(C(C)C)no2)C1", "note": "(stereo not given)", "cytotoxicity at 10 µM": 5.93}, {"molecule": "CC(C)c1nnc(CN(C)C(c2ccc(F)cc2)c2cccnc2)o1", "note": "(stereo not given)", "cytotoxicity at 10 µM": 4.11}, {"molecule": "CCN1Cc2c(C(=O)NC(C)C)ncn2-c2ccccc2S1(=O)=O", "cytotoxicity at 10 µM": -83.9}, {"molecule": "Fc1cc(CN2CCOC3(CCOCC3)C2)ccc1Cl", "cytotoxicity at 10 µM": -4.57}, {"molecule": "CC(=O)N1CCCn2nc(CNS(=O)(=O)N3CCC(C)CC3)cc2C1", "cytotoxicity at 10 µM": 9.91}, {"molecule": "COC(=O)c1cccc(S(=O)(=O)NCC(c2ccco2)N2CCCC2)c1", "note": "(stereo not given)", "cytotoxicity at 10 µM": -1.74}, {"molecule": "CN(C)CCCN(C)c1nccc(N2CCN[C@H]3CS(=O)(=O)C[C@H]32)n1", "cytotoxicity at 10 µM": -0.0813}, {"molecule": "COCc1cc(N(CC(F)F)C2CC2)n2ncnc2n1", "cytotoxicity at 10 µM": -3.94}, {"molecule": "CCc1n[nH]c(C2CN(Cc3nnc(C4CC4)o3)CCO2)n1", "note": "(stereo not given)", "cytotoxicity at 10 µM": -14.3}, {"molecule": "O=C(NCCCn1nc2ccccn2c1=O)Nc1ccccc1", "cytotoxicity at 10 µM": -13.6}, {"molecule": "CN(C)c1cc(C(=O)N2CCCC2)ccn1", "cytotoxicity at 10 µM": -4.1}, {"molecule": "Cc1cc(C)n(C2CCCN(C(=O)CN(C)c3cnccn3)C2)n1", "note": "(stereo not given)", "cytotoxicity at 10 µM": 3.36}, {"molecule": "CC(C(N)=O)S(=O)(=O)Cc1cc(Cl)c2c(c1)OCO2", "note": "(stereo not given)", "cytotoxicity at 10 µM": -14.2}, {"molecule": "O=C(c1cscn1)N1CCC[C@]2(C[C@H](OCC3CC3)CO2)C1", "cytotoxicity at 10 µM": -2.86}, {"molecule": "NC(=O)c1cccnc1N1C[C@H]2CC[C@@H](C1)N(Cc1ccccn1)C2=O", "cytotoxicity at 10 µM": 7.94}, {"molecule": "CC(C)(C)OC(=O)NCCNC(=O)c1cnc(-c2ccccc2)nc1", "cytotoxicity at 10 µM": 8.12}, {"molecule": "O=C(C1CCOC1)N1CCN(CC(F)(F)F)c2ccccc21", "note": "(stereo not given)", "cytotoxicity at 10 µM": -5.74}, {"molecule": "CCOCC(O)CN1CCN(C(=O)c2cc(F)cc(F)c2)CC1", "note": "(stereo not given)", "cytotoxicity at 10 µM": 8.1}, {"molecule": "Cc1nnc(N2CC[C@H](OCC3CC3)[C@@H](Cc3ccccc3)C2)s1", "cytotoxicity at 10 µM": 5.25}, {"molecule": "Cc1ccccc1C(=O)N1CCCn2nnc(Cn3cccn3)c2C1", "cytotoxicity at 10 µM": 9.94}, {"molecule": "Cc1cc(C)n(CC2CN(Cc3nc(-c4ccco4)no3)CCO2)n1", "note": "(stereo not given)", "cytotoxicity at 10 µM": -6.58}, {"molecule": "Cc1ccc(CC(=O)N2Cc3nccn3CC(Cn3cccn3)C2)cc1", "note": "(stereo not given)", "cytotoxicity at 10 µM": -10.5}, {"molecule": "NC(=O)c1cc(C2CCCN(C(=O)CCc3ccsc3)C2)n[nH]1", "note": "(stereo not given)", "cytotoxicity at 10 µM": -5.79}, {"molecule": "O=C(NC1CCN(C2CC2)CC1)N1CCN(c2cnccn2)CC1", "cytotoxicity at 10 µM": -6.97}, {"molecule": "COCCC(=O)N1CCc2cc(Cl)cc(Cl)c2C1", "cytotoxicity at 10 µM": -13.1}, {"molecule": "O=C(C1CC1)N1CCC(c2nc(O)c3c(n2)CCN(C2CCCC2)C3)C1", "note": "(stereo not given)", "cytotoxicity at 10 µM": 4.66}, {"molecule": "CCc1nc(C2CCCN2C(=O)c2nc(C)n3ccccc23)no1", "note": "(stereo not given)", "cytotoxicity at 10 µM": 1.85}, {"molecule": "Cc1cc(CNC(=O)c2cccs2)ccc1S(C)(=O)=O", "cytotoxicity at 10 µM": 3.38}, {"molecule": "CCCc1nc(C(=O)NC(COC)c2ccnn2C)cs1", "note": "(stereo not given)", "cytotoxicity at 10 µM": -2.37}, {"molecule": "FC(F)(F)c1n[nH]c2c1CN(CCc1ccccn1)CC2", "cytotoxicity at 10 µM": 3.76}, {"molecule": "CNC(=O)NCC(CO)Cc1ccccc1OC(F)(F)F", "note": "(stereo not given)", "cytotoxicity at 10 µM": 5.97}, {"molecule": "COc1ccc(C(C)N(C)Cc2nc3c(cnn3C)c(=O)[nH]2)cc1", "note": "(stereo not given)", "cytotoxicity at 10 µM": -7.42}, {"molecule": "O=S1(=O)NC(=CSCc2ccccc2)Nc2ccccc21", "cytotoxicity at 10 µM": 0.603}, {"molecule": "Cc1ccc(C2CN(c3nnc(C(F)F)s3)CCO2)c(C)c1", "note": "(stereo not given)", "cytotoxicity at 10 µM": 3.28}, {"molecule": "CCCOc1cc(CNC(=O)Nc2ccc(C)cc2)ccn1", "cytotoxicity at 10 µM": 2.99}, {"molecule": "CC1COc2ccccc2N1C(=O)c1ccnc(-n2cncn2)c1", "note": "(stereo not given)", "cytotoxicity at 10 µM": 12.5}, {"molecule": "CC(=O)NCc1cc(-c2cccs2)n(C2CCCC2)n1", "cytotoxicity at 10 µM": 3.29}, {"molecule": "CCOc1c(F)cccc1C(=O)N(CC)C(C)c1cccnc1", "note": "(stereo not given)", "cytotoxicity at 10 µM": 11.8}, {"molecule": "COCc1cc(O)nc(C2CCCN(Cc3ccc(OC)cc3)C2)n1", "note": "(stereo not given)", "cytotoxicity at 10 µM": -1.25}]}]}
